{"source": "ChEMBL document CHEMBL1135145", "about": "“Synthesis and bioactivities of novel 4,5,6,7-tetrahydrothieno[2,3-c]pyridines as inhibitors of tumor necrosis factor-alpha (TNF-alpha) production” (Bioorg Med Chem Lett, 2002)", "data": [{"test_system": "Rattus norvegicus", "test": "Compound was evaluated in vivo for the inhibition of LPS-stimulated serum TNF-alpha production in rat after oral administration at a dose 50 mg/kg", "assay_type": "functional", "summary_of_the_method": "(§1)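 Male SD rats, 6 weeks old, given compound orally as a suspension in 0.5% CMC. LPS (E. coli B055:B5, 0.1 mg/kg) injected iv 1 h after dosing. Animals killed and bled 90 min later. Serum TNF-α measured by ELISA. ED50 derived from TNF-α yield relative to LPS controls without compound.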", "units": {"inhibition in vivo at 50 mg/kg": "%"}, "values": [{"smiles": "CC(=O)N1CCc2c(sc(NC(=O)C(C)C)c2C(=O)c2ccccc2Cl)C1", "inhibition in vivo at 50 mg/kg": 2.4}, {"smiles": "CC(=O)N1CCc2c(sc(NC(=O)C(C)C)c2C(=O)c2ccccc2)C1", "inhibition in vivo at 50 mg/kg": 35}, {"smiles": "CCOC(=O)c1c(NC(=O)C2CC2)sc2c1CCN(C(C)=O)C2", "inhibition in vivo at 50 mg/kg": 64.2}, {"smiles": "CC(=O)N1CCc2c(sc(NC(=O)C3CC3)c2C(=O)c2ccccc2Cl)C1", "inhibition in vivo at 50 mg/kg": 35}, {"smiles": "CC(=O)N1CCc2c(sc(NC(=O)C(C)C)c2C(=O)c2ccccc2C)C1", "inhibition in vivo at 50 mg/kg": 3.9}, {"smiles": "CCOC(=O)c1c(NC(=O)C(C)C)sc2c1CCN(C(C)=O)C2", "inhibition in vivo at 50 mg/kg": 49.1}, {"smiles": "CC(=O)c1c(NC(=O)C2CC2)sc2c1CCN(C(C)=O)C2", "inhibition in vivo at 50 mg/kg": 31.3}, {"smiles": "CC(=O)c1c(NC(=O)C(C)C)sc2c1CCN(C(C)=O)C2", "inhibition in vivo at 50 mg/kg": 22.7}, {"smiles": "CC(=O)N1CCc2c(sc(NC(=O)C3CC3)c2C(=O)c2ccccc2C)C1", "inhibition in vivo at 50 mg/kg": 58.6}, {"smiles": "CC(=O)N1CCc2c(sc(NC(=O)C3CC3)c2C(=O)c2ccccc2)C1", "inhibition in vivo at 50 mg/kg": 34.1}]}, {"test_system": "Rattus norvegicus", "test": "Compound was evaluated in vivo for the inhibition of LPS-stimulated serum TNF-alpha production in rat after oral administration of the compound", "assay_type": "functional", "summary_of_the_method": "as §1", "units": {"ED50": "mg/kg"}, "values": [{"smiles": "C[C@@H]1C[C@H]2[C@@H]3CCC4=CC(=O)C=C[C@]4(C)[C@@]3(F)[C@@H](O)C[C@]2(C)[C@@]1(O)C(=O)CO", "note": "[DEXAMETHASONE]", "ED50": 0.12}]}, {"species_on_record": "Rattus norvegicus", "test": "In vitro inhibition of lipopolysaccharide stimulated tumor necrosis factor-alpha production in rat whole blood", "assay_type": "functional", "summary_of_the_method": "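Rat whole blood diluted to 50% in RPMI-1640 containing streptomycin and penicillin. Compound in DMSO, or DMSO vehicle, preincubated for 30 min at 37 °C in 5% CO2. Stimulated with 10 µg/mL LPS (E. coli B055:B5) and incubated 4 h under the same conditions. IC50 taken for inhibition of TNF-α production.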", "units": {"IC50": "µM"}, "values": [{"smiles": "CC(=O)N1CCc2c(sc(N(CC(C)C)CC(C)C)c2C(=O)c2ccccc2Cl)C1", "IC50": 30}, {"smiles": "COc1ccc(C(=O)c2c(NC(C)=O)sc3c2CCN(C(C)=O)C3)cc1", "IC50": 26}, {"smiles": "CC(=O)N1CCc2c(sc(NC(=O)C(C)C)c2C(=O)c2ccc(Cl)cc2)C1", "IC50": "> 100"}, {"smiles": "CC(=O)N1CCc2c(sc(NC(=O)C3CC3)c2C(=O)c2cccc(Cl)c2)C1", "IC50": 20}, {"smiles": "CC(C)C(=O)Nc1sc2c(c1C(=O)c1ccccc1Cl)CCN(C(=O)C1CC1)C2", "IC50": 2.6}, {"smiles": "CC(=O)N1CCc2c(sc(NC(=O)C(C)C)c2C(=O)c2ccccc2Cl)C1", "IC50": 2.6}, {"smiles": "CCOC(=O)c1c(NC(=O)c2cccnc2)sc2c1CCN(C(C)=O)C2", "IC50": 22}, {"smiles": "CC(=O)N1CCc2c(sc(NC(=O)C(C)(C)C)c2C(=O)c2ccccc2Cl)C1", "IC50": 3.4}, {"smiles": "CC(=O)N1CCc2c(sc(NC(=O)C(C)C)c2C(=O)c2ccccc2)C1", "IC50": 3}, {"smiles": "CCN(CC)C(=O)N(C)c1sc2c(c1C(=O)c1ccccc1Cl)CCN(C(C)=O)C2", "IC50": 10}, {"smiles": "CC(=O)N1CCc2c(sc(NC(=O)C(C)(C)C)c2Cc2ccccc2Cl)C1", "IC50": 29}, {"smiles": "COc1ccc(C(=O)c2c(NC(C)=O)sc3c2CCN(C(C)=O)C3)cc1OC", "IC50": 46}, {"smiles": "Nc1sc2c(c1C(=O)c1ccccc1Cl)CCNC2", "IC50": "> 100"}, {"smiles": "CCOC(=O)c1c(NC(=O)C2CC2)sc2c1CCN(C(C)=O)C2", "IC50": 10}, {"smiles": "CC(=O)N1CCc2c(sc(N)c2C(=O)c2ccccc2Cl)C1", "IC50": 72}, {"smiles": "CC(C)C(=O)Nc1sc2c(c1C(=O)c1ccccc1Cl)CCN(Cc1ccccc1)C2", "IC50": 5}, {"smiles": "CCc1c(NC(=O)C(C)C)sc2c1CCN(C(C)=O)C2", "IC50": 23}, {"smiles": "CC(=O)N1CCc2c(sc(NC(=O)c3cccnc3)c2C(=O)c2ccccc2Cl)C1", "IC50": 12}, {"smiles": "CC(=O)N1CCc2c(sc(NC(=O)C3CCCCC3)c2C(=O)c2ccccc2Cl)C1", "IC50": 39}, {"smiles": "CC(C)C(=O)Nc1sc2c(c1C(=O)c1ccccc1Cl)CCN(C)C2", "IC50": 2}, {"smiles": "CC(=O)N1CCc2c(sc(NC(=O)C3CC3)c2C(=O)c2ccccc2Cl)C1", "IC50": 3}, {"smiles": "CC(=O)N1CCc2c(sc(NC(=O)c3ccccc3)c2C(=O)c2ccccc2)C1", "IC50": 48}, {"smiles": "CC(=O)N1CCc2c(sc(NC(=O)C(C)Br)c2C(=O)c2ccccc2Cl)C1", "note": "(configuration not stated)", "IC50": 6}, {"smiles": "CC(=O)N1CCc2c(sc(NC(=O)C(C)(C)C)c2C(O)c2ccccc2Cl)C1", "note": "(configuration not stated)", "IC50": 19}, {"smiles": "CCN1CCc2c(sc(N(CC)C(=O)C(C)C)c2C(=O)c2ccccc2Cl)C1", "IC50": 10}, {"smiles": "CC(=O)Nc1sc2c(c1C(=O)c1ccccc1Cl)CCN(C(C)=O)C2", "IC50": 9.5}, {"smiles": "CC(=O)N1CCc2c(sc(NC(=O)CCc3ccccc3)c2C(=O)c2ccccc2Cl)C1", "IC50": "> 100"}, {"smiles": "O=C(c1ccccc1Cl)c1c(NC(=O)C2CC2)sc2c1CCN(C(=O)C1CC1)C2", "IC50": 0.9}, {"smiles": "CCC(=O)Nc1sc2c(c1C(=O)c1ccccc1Cl)CCN(C(C)=O)C2", "IC50": 15}, {"smiles": "CC(=O)N1CCc2c(sc(NC(=O)C(C)C)c2C(=O)c2ccccc2C)C1", "IC50": 3.9}, {"smiles": "CC(=O)N1CCc2c(sc(NC(=O)c3cccnc3)c2C(=O)c2cccc(Cl)c2)C1", "IC50": 36}, {"smiles": "CCN1CCc2c(sc(NC(=O)C(C)C)c2C(O)c2ccccc2Cl)C1", "note": "(configuration not stated)", "IC50": 100}, {"smiles": "CC(=O)N1CCc2c(sc(NC(=O)c3ccc(F)cc3)c2C(=O)c2ccccc2Cl)C1", "IC50": 100}, {"smiles": "O=C(Nc1sc2c(c1C(=O)c1ccccc1Cl)CCN(C(=O)C1CC1)C2)c1ccccc1", "IC50": "> 100"}, {"smiles": "CCOC(=O)c1c(NC(=O)C(C)C)sc2c1CCN(C(C)=O)C2", "IC50": 22}, {"smiles": "CCN(CC)C(=O)Nc1sc2c(c1C(=O)c1ccccc1Cl)CCN(C(C)=O)C2", "IC50": 0.51}, {"smiles": "CC(=O)N1CCc2c(C(=O)c3ccccc3Cl)csc2C1", "IC50": 38}, {"smiles": "CC(=O)N1CCc2c(sc(NC(=O)/C=C/c3ccccc3)c2C(=O)c2ccccc2Cl)C1", "IC50": "> 100"}, {"smiles": "CC(=O)N1CCc2c(sc(NC(=O)C(C)C)c2C(C)O)C1", "note": "(configuration not stated)", "IC50": 38}, {"smiles": "COc1cccc(OC)c1C(=O)c1c(NC(C)=O)sc2c1CCN(C(C)=O)C2", "IC50": 88}, {"smiles": "CN1CCc2c(sc(NC(=O)C3CC3)c2C(=O)c2ccccc2Cl)C1", "IC50": 1.3}, {"smiles": "O=C(c1ccccc1Cl)c1c(NC(=O)C2CC2)sc2c1CCN(Cc1ccccc1)C2", "IC50": 6.5}, {"smiles": "CC(=O)c1c(NC(=O)C2CC2)sc2c1CCN(C(C)=O)C2", "IC50": 28}, {"smiles": "CC(=O)N1CCc2c(sc(NC(=O)C(C)Cl)c2C(=O)c2ccccc2Cl)C1", "note": "(configuration not stated)", "IC50": 12}, {"smiles": "CC(=O)N1CCc2c(sc(NC(=O)C3CCC3)c2C(=O)c2ccccc2Cl)C1", "IC50": 2.9}, {"smiles": "CC(=O)N1CCc2c(sc(N(C)C(=O)C3CC3)c2C(=O)c2ccccc2Cl)C1", "IC50": 74}, {"smiles": "CC(C)C(=O)Nc1sc2c(c1C(=O)c1ccccc1Cl)CCNC2", "IC50": 4}, {"smiles": "O=C(Nc1sc2c(c1C(=O)c1ccccc1Cl)CCN(C(=O)C1CC1)C2)c1cccnc1", "IC50": 3.9}, {"smiles": "CC(=O)c1c(NC(=O)C(C)C)sc2c1CCN(C(C)=O)C2", "IC50": 35}, {"smiles": "O=C(Nc1sc2c(c1C(=O)c1ccccc1Cl)CCN(Cc1ccccc1)C2)c1cccnc1", "IC50": 7.1}, {"smiles": "CC(=O)N1CCc2c(sc(NC(=O)CCl)c2C(=O)c2ccccc2Cl)C1", "IC50": "> 100"}, {"smiles": "CC(=O)N1CCc2c(sc(NC(=O)C(C)C)c2C(=O)c2cccc(Cl)c2)C1", "IC50": 7.6}, {"smiles": "CCN(CC)C(=O)Nc1sc2c(c1C(=O)c1c(OC)cccc1OC)CCN(C(C)=O)C2", "IC50": 3.8}, {"smiles": "CC(=O)N1CCc2c(sc(NC(=O)C3CC3)c2C(=O)c2ccccc2C)C1", "IC50": 2.9}, {"smiles": "CC(C)CN(CC(C)C)c1sc2c(c1C(=O)c1ccccc1Cl)CCN(C(=O)C1CC1)C2", "IC50": "> 100"}, {"smiles": "O=C(c1ccccc1Cl)c1c(N(CC2CCCCC2)CC2CCCCC2)sc2c1CCN(C(=O)C1CC1)C2", "IC50": "> 100"}, {"smiles": "CC(=O)N1CCc2c(sc(NC(=O)C(C)N)c2C(=O)c2ccccc2Cl)C1", "note": "(configuration not stated)", "IC50": 8}, {"smiles": "CCCCCCC(=O)Nc1sc2c(c1C(=O)c1ccccc1Cl)CCN(C(C)=O)C2", "IC50": "> 100"}, {"smiles": "CC(=O)N1CCc2c(sc(N(C)C(=O)C(C)C)c2C(=O)c2ccccc2Cl)C1", "IC50": 33}, {"smiles": "CC(=O)N1CCc2c(sc(NC(=O)c3cccnc3)c2C(=O)c2ccccc2)C1", "IC50": 14}, {"smiles": "CC(=O)N1CCc2c(sc(NC(=O)C3CC3)c2C(=O)c2ccccc2)C1", "IC50": 3}, {"smiles": "O=C(Nc1sc2c(c1C(=O)c1ccccc1Cl)CCN(Cc1ccccc1)C2)c1ccccc1", "IC50": "> 100"}, {"smiles": "CC(=O)N1CCc2c(sc(NC(=O)c3ccncc3)c2C(=O)c2ccccc2Cl)C1", "IC50": 21}, {"smiles": "CC(=O)N1CCc2c(sc(NC(=O)c3ccccc3)c2C(=O)c2ccccc2Cl)C1", "IC50": 46}, {"smiles": "CCN1CCc2c(sc(NC(=O)C(C)C)c2C(=O)c2ccc3c(c2)OCO3)C1", "IC50": 78}, {"smiles": "CC(=O)N1CCc2c(sc(N(CC3CCCCC3)CC3CCCCC3)c2C(=O)c2ccccc2Cl)C1", "IC50": 100}, {"smiles": "CCN1CCc2c(sc(NC(=O)C(C)C)c2C(=O)c2ccccc2Cl)C1", "IC50": 0.92}, {"smiles": "CCNC(=O)Nc1sc2c(c1C(=O)c1ccccc1Cl)CCN(C(C)=O)C2", "IC50": 10}, {"smiles": "C[C@@H]1C[C@H]2[C@@H]3CCC4=CC(=O)C=C[C@]4(C)[C@@]3(F)[C@@H](O)C[C@]2(C)[C@@]1(O)C(=O)CO", "note": "[DEXAMETHASONE]", "IC50": 0.02}, {"smiles": "CC(=O)CCCCn1c(=O)c2c(ncn2C)n(C)c1=O", "note": "[PENTOXIFYLLINE]", "IC50": 40}]}, {"test_system": "Rattus norvegicus", "test": "Compound was evaluated in vivo for the inhibition of LPS-stimulated serum TNF-alpha production in rat after oral administration at a dose 100 mg/kg", "assay_type": "functional", "summary_of_the_method": "as §1", "units": {"inhibition in vivo at 100 mg/kg": "%"}, "values": [{"smiles": "CC(=O)CCCCn1c(=O)c2c(ncn2C)n(C)c1=O", "note": "[PENTOXIFYLLINE]", "inhibition in vivo at 100 mg/kg": 74.4}]}]}
